Test results published in ChEMBL document CHEMBL4261600 (Eur J Med Chem, 2018).

Experiments:
Homo sapiens [1] = organism: Homo sapiens; assay: Induction of apoptosis in human MEC1 cells assessed as decrease in c-MYC level after 2 hrs by immunoblotting analysis; type: functional, cell-based
[2] = biological target: Tyrosine-protein kinase ABL1 (Homo sapiens) (UniProt P00519); assay: Binding affinity to wild-type human phosphorylated ABL1 (S229 to K512 residues) expressed in mammalian expression system assessed as remaining unbound target protein level at 1000 nM by Kinomescan method relative to control
[3] = biological target: Activin receptor type-1-like (Homo sapiens) (UniProt P37023); assay: Binding affinity to wild-type human ACVRL1 (L164 to Q503 residues) expressed in bacterial expression system assessed as remaining unbound target protein level at 1000 nM by Kinomescan method relative to control
How it was run: (§1)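 Single-point competition binding screen across a panel of 468 kinases and mutants, with the inhibitor at 1 μM. Binding is read out as percent of a DMSO control, and targets below 1 percent control were classed as strong binders.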

[4] = biological target: NUAK family SNF1-like kinase 1 (Homo sapiens) (UniProt O60285); assay: Binding affinity to wild-type human partial length ARK5 (E25 to I332 residues) expressed in bacterial expression system assessed as remaining unbound target protein level at 1000 nM by Kinomescan method relative to control
NUAK family SNF1-like kinase 1 (Homo sapiens), sequence (O60285 whole entry, the tested form may be a part): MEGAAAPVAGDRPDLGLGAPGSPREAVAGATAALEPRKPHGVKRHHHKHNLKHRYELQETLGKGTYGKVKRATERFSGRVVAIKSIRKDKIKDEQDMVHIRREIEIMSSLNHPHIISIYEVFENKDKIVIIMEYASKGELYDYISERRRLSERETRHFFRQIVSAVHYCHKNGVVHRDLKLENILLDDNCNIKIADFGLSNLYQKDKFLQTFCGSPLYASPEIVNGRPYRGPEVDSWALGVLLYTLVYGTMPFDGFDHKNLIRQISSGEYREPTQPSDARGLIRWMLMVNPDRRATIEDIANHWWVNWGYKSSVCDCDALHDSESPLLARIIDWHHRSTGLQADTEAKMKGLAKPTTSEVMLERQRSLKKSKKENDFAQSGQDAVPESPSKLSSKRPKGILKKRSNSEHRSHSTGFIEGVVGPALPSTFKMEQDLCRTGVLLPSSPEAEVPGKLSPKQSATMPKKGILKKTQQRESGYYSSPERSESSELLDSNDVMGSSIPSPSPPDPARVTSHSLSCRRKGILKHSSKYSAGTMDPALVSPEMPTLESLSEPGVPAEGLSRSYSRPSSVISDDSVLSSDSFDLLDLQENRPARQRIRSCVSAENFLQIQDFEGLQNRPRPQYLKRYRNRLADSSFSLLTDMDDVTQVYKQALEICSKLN
How it was run: (§2)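 Profiled in a KINOMEscan binding panel with the inhibitor at a single concentration of 1 μM. Binding to each kinase was read out as percent of control, relative to a DMSO control. Strong binders were defined as those with a percent control value below 1.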

[5] = biological target: Cyclin-dependent kinase 11B (Homo sapiens, UniProt P21127); assay: Binding affinity to wild-type human partial length CDC2L1 (P353 to G692 residues) expressed in bacterial expression system assessed as remaining unbound target protein level at 1000 nM by Kinomescan method relative to control; how it was run: as §2
Cyclin-dependent kinase 11B, sequence (P21127 whole entry, the tested form may be a part): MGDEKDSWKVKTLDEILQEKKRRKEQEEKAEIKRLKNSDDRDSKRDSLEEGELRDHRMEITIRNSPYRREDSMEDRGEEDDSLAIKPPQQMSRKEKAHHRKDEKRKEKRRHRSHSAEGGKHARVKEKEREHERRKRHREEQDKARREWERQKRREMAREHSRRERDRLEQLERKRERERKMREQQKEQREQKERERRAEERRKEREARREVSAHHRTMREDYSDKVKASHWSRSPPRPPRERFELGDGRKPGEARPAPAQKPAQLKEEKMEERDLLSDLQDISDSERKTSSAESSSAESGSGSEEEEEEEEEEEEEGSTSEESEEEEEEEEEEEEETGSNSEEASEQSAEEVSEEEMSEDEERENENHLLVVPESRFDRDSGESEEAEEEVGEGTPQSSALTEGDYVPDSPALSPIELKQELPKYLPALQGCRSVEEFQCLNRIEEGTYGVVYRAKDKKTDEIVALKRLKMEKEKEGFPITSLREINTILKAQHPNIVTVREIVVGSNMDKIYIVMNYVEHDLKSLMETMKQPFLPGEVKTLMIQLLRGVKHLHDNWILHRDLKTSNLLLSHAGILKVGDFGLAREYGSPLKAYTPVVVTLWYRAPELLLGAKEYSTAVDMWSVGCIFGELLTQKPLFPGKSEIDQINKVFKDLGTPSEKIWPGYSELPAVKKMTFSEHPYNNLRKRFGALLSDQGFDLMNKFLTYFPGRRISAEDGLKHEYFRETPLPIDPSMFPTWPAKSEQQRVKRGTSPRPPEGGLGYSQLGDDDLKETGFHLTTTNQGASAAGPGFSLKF

[6] = biological target: Cyclin-dependent kinase 11A (Homo sapiens) (UniProt Q9UQ88); assay: Binding affinity to wild-type human partial length CDC2L2 (D391 to K730 residues) expressed in bacterial expression system assessed as remaining unbound target protein level at 1000 nM by Kinomescan method relative to control; how it was run: as §2
[7] = biological target: Casein kinase II subunit alpha (Homo sapiens) (UniProt P68400); assay: Binding affinity to wild-type human full length CSNK2A1 (M1 to Q391 residues) expressed in mammalian expression system assessed as remaining unbound target protein level at 1000 nM by Kinomescan method relative to control
How it was run: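 KINOMEscan competitive binding profile at 1 μM inhibitor. Remaining target binding reported as percent of DMSO control.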

[8] = test system: Epidermal growth factor receptor (Homo sapiens), P00533 [L861Q]; assay: Binding affinity to human partial length EGFR L861Q mutant (R669 to V1011 residues) expressed in bacterial expression system assessed as remaining unbound target protein level at 1000 nM by Kinomescan method relative to control
How it was run: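 KINOMEscan competition-binding profiling across the panel of 468 kinases and mutants, with inhibitor tested at 1 μM. Binding is expressed as percent of control, with DMSO as the reference control.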

[9] = biological target: Mitogen-activated protein kinase 1 (Homo sapiens) (UniProt P28482); assay: Binding affinity to wild-type human full length ERK2 (M1 to S360 residues) expressed in bacterial expression system assessed as remaining unbound target protein level at 1000 nM by Kinomescan method relative to control; how it was run: as §1
[10] = biological target: Mitogen-activated protein kinase 4 (Homo sapiens) (UniProt P31152); assay: Binding affinity to wild-type human partial length ERK4 (M1 to L365 residues) expressed in bacterial expression system assessed as remaining unbound target protein level at 1000 nM by Kinomescan method relative to control
Mitogen-activated protein kinase 4 (Homo sapiens), sequence (P31152 whole entry, the tested form may be a part): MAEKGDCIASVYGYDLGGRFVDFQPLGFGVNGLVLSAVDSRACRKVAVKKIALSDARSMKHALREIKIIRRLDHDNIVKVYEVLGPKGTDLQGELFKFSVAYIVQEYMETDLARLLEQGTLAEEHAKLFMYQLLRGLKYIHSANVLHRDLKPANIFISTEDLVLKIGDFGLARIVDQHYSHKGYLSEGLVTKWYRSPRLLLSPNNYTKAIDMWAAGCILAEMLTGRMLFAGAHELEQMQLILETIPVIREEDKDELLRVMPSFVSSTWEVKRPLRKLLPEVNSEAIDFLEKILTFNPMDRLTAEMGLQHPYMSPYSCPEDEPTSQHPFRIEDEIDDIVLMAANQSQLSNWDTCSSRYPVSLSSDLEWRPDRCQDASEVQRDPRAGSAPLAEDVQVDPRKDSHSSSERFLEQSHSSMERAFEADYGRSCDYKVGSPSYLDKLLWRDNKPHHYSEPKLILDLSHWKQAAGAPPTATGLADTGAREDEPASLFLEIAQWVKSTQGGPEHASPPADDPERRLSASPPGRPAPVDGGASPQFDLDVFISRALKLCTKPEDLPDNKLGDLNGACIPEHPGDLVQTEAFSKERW
How it was run: (§3)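 KINOMEscan binding panel of 468 kinases/mutants. Inhibitor was tested at a single concentration of 1 μM. Binding is reported as percent of control, defined relative to a DMSO control.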

[11] = biological target: Serine/threonine-protein kinase 10 (Homo sapiens) (UniProt O94804); assay: Binding affinity to wild-type human partial length LOK (E16 to V314 residues) expressed in bacterial expression system assessed as remaining unbound target protein level at 1000 nM by Kinomescan method relative to control
Serine/threonine-protein kinase 10 (Homo sapiens), sequence (O94804 whole entry, looked up, the tested form may be a part): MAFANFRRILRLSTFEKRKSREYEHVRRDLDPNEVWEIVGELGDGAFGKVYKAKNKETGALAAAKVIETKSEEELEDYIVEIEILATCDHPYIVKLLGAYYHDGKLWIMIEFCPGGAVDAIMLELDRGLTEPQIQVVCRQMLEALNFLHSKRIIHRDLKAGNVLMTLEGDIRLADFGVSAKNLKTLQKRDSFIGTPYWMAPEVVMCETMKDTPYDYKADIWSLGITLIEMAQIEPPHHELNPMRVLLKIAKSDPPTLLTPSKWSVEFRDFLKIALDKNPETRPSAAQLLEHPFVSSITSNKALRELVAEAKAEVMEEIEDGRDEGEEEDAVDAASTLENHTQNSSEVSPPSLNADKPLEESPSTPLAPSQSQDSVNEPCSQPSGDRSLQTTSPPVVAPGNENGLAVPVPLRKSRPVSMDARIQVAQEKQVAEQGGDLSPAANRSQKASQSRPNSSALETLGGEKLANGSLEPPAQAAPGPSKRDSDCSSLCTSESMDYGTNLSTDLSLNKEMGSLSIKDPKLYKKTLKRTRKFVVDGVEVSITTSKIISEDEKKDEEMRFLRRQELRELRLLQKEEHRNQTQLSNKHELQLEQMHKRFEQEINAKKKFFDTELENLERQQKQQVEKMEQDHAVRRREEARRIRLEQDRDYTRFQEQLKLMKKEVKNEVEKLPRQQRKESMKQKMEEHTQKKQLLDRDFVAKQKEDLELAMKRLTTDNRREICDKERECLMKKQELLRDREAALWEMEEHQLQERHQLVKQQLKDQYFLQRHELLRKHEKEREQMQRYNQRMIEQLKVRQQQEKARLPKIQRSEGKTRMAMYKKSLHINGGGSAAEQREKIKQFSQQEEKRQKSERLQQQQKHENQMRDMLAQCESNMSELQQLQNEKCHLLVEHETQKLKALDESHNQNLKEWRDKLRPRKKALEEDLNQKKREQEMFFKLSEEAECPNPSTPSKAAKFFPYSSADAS

[12] = biological target: Leukocyte tyrosine kinase receptor (Homo sapiens) (UniProt P29376); assay: Binding affinity to wild-type human partial length LTK (P422 to S744 residues) expressed in bacterial expression system assessed as remaining unbound target protein level at 1000 nM by Kinomescan method relative to control; how it was run: as §3
Leukocyte tyrosine kinase receptor (Homo sapiens), sequence (P29376 whole entry, the tested form may be a part): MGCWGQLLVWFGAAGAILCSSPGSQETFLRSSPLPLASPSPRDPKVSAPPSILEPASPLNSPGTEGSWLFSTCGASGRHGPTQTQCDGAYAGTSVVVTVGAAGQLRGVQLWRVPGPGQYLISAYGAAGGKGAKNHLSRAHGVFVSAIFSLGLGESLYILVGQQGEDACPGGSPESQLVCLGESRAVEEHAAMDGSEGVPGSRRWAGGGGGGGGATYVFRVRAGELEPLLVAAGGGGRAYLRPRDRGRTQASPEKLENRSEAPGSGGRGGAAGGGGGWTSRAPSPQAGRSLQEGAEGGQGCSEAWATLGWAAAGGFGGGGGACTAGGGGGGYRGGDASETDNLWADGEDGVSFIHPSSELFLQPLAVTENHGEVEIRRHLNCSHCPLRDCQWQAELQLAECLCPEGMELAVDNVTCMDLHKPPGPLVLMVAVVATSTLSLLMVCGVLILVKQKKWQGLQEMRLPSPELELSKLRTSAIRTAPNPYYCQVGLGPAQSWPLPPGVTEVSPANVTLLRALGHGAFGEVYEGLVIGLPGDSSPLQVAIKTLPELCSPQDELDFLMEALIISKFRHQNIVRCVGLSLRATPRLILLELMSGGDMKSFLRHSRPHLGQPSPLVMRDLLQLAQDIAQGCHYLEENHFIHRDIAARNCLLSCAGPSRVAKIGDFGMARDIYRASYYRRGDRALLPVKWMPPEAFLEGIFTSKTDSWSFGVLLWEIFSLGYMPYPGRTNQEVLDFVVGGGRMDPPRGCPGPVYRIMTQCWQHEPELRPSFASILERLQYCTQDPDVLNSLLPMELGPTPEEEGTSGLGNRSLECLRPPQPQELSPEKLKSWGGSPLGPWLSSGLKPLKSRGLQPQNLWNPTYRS

[13] = biological target: Myosin-IIIb (Homo sapiens) (UniProt Q8WXR4); assay: Binding affinity to wild-type human partial length MYO3B (M1 to D357 residues) expressed in bacterial expression system assessed as remaining unbound target protein level at 1000 nM by Kinomescan method relative to control
[14] = biological target: Mitogen-activated protein kinase kinase kinase 14 (Homo sapiens) (UniProt Q99558); assay: Binding affinity to wild-type human partial length NIK (L318 to P947 residues) expressed in mammalian expression system assessed as remaining unbound target protein level at 1000 nM by Kinomescan method relative to control
[15] = biological target: Mitogen-activated protein kinase 12 (Homo sapiens) (UniProt P53778); assay: Binding affinity to wild-type human full length p38-gamma (M1 to L367 residues) expressed in mammalian expression system assessed as remaining unbound target protein level at 1000 nM by Kinomescan method relative to control
Mitogen-activated protein kinase 12 (Homo sapiens), sequence (P53778 whole entry, the tested form may be a part): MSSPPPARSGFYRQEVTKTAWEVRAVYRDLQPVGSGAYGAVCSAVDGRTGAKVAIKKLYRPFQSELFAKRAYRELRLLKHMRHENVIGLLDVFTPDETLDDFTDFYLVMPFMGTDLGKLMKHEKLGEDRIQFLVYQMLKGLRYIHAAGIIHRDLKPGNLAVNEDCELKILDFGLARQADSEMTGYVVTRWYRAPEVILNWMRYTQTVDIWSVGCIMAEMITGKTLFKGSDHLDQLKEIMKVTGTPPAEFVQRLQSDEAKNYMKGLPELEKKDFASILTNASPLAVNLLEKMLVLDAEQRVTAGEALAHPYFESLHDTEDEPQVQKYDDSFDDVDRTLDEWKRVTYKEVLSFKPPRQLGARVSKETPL
How it was run: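 KINOMEscan competition binding profile across a panel of 468 kinases and mutants, with the inhibitor tested at a single concentration of 1 μM. Binding is reported as percent of control, meaning signal relative to a DMSO control.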

[16] = biological target: Phosphorylase b kinase gamma catalytic chain, liver/testis isoform (Homo sapiens) (UniProt P15735); assay: Binding affinity to wild-type human partial length PHKG2 (M1 to W300 residues) expressed in bacterial expression system assessed as remaining unbound target protein level at 1000 nM by Kinomescan method relative to control; how it was run: as §3
[17] = biological target: Serine/threonine-protein kinase PLK1 (Homo sapiens) (UniProt P53350); assay: Binding affinity to wild-type human partial length PLK1 (A33 to F325 residues) expressed in mammalian expression system assessed as remaining unbound target protein level at 1000 nM by Kinomescan method relative to control
Serine/threonine-protein kinase PLK1 (Homo sapiens), sequence (P53350 whole entry, the tested form may be a part): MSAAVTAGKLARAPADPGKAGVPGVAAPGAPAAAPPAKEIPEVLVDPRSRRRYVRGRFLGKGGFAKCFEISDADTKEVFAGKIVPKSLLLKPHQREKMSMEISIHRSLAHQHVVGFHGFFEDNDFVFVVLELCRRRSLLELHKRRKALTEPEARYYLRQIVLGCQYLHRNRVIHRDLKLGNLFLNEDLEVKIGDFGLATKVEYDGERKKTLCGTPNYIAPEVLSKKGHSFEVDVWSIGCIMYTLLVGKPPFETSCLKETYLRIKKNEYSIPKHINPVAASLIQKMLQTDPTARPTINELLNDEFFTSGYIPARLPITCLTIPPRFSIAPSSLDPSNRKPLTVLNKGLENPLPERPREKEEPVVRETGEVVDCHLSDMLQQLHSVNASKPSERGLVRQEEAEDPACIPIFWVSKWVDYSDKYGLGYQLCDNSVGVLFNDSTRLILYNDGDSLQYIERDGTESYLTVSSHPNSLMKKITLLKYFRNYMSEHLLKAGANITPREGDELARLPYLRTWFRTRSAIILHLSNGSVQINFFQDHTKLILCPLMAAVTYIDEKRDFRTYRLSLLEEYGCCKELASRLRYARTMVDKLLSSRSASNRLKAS

[18] = biological target: Serine/threonine-protein kinase D2 (Homo sapiens) (UniProt Q9BZL6); assay: Binding affinity to wild-type human partial length PRKD2 (A519 to E838 residues) expressed in bacterial expression system assessed as remaining unbound target protein level at 1000 nM by Kinomescan method relative to control
[19] = biological target: Serine/threonine-protein kinase SIK3 (Homo sapiens) (UniProt Q9Y2K2); assay: Binding affinity to wild-type human partial length QSK (A90 to L395 residues) expressed in mammalian expression system assessed as remaining unbound target protein level at 1000 nM by Kinomescan method relative to control
[20] = biological target: TGF-beta receptor type-2 (Homo sapiens) (UniProt P37173); assay: Binding affinity to wild-type human partial length TGFBR2 (I218 to K567 residues) expressed in bacterial expression system assessed as remaining unbound target protein level at 1000 nM by Kinomescan method relative to control
Homo sapiens [21] = organism: Homo sapiens; assay: Selectivity ratio of IC50 for recombinant full length His-tagged human CDK1/CyclinB to IC50 for recombinant full length His-tagged human CDK9/CyclinT1

COCCN[C@H]1CC[C@H](Nc2cc(-c3csc(NCC4(C#N)CCOCC4)n3)c(Cl)cn2)CC1
Activity (Homo sapiens [1]): Dose-dependent effect
Activity [2]: 91%
Activity [3]: 100%
Activity [4]: 100%
Activity [5]: 93%
Activity [6]: 90%
Activity [7]: 81%
Activity [8]: 76%
Activity [9]: 96%
Activity [10]: 99%
Activity [11]: 100%
Activity [12]: 95%
Activity [13]: 82%
Activity [14]: 100%
Activity [15]: 99%
Activity [16]: 99%
Activity [17]: 75%
Activity [18]: 70%
Activity [19]: 79%
Activity [20]: 100%
Ratio IC50 (Homo sapiens [21]): > 1000
